In paper PMC4298165 (Cell, 2014):

Columns and labels:
[1] = system: TRiC; assay: Crosslinking-mass spectrometry; format: binding; conditions: DSS crosslinking, trypsin, tandem MS, xQuest
Outline: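 Intact TRiC crosslinked with DSS to full-length actin, tubulin or HIV Gag. Crosslinked samples were trypsin-digested and enriched for crosslinked species before MS. Crosslink sites on CCT subunits were mapped onto the apical-domain structure.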

[2] = system: ApiCCT3; assay: NMR chemical-shift mapping, 15N-labeled p6 with unlabeled ApiCCT3; format: binding; conditions: 15N-1H HSQC, 0, 2.5, 5 and 10-fold excess ApiCCT3
Outline: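 Recombinant p6 was expressed with 15N/13C isotope labeling and purified. Chemical-shift mapping used 300 µM protein samples on an 800 MHz spectrometer with a cryogenic probe.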

[3] = system: CCT3; conditions: cited from earlier work
[4] = system: ApiCCT3; format: binding; conditions: 15N-1H HSQC
[5] = system: intact purified TRiC; assay: NMR chemical shift perturbation of 15N p6 with intact purified TRiC; format: binding; conditions: Fig. S4D
[6] = system: endogenous TRiC; assay: Biotin affinity isolation from HEK293 extracts and TRiC immunoblot; format: binding, human; conditions: biotinylated peptide, HEK293 extract, immunoblot against CCT5 and CCT2
[7] = molecular target: T1, apical domain of CCT3 (ApiCCT3) (UniProt P49368 210-380); assay: SPR
T1 sequence (looked up): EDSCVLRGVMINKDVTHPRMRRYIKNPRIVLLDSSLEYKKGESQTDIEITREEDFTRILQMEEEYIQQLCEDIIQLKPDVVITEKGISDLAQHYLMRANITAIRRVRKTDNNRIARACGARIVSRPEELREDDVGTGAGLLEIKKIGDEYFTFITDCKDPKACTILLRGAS

[8] = system: p6; assay: SPR kinetics of ApiCCT3 alanine mutants on immobilized p6; format: binding, HIV; conditions: 31 surface-exposed residues substituted

actin
location of heterotypic TRiC crosslinks [1]: localized to substrate determinants previously implicated in TRiC binding

p6: 54 amino acid long HIV protein p6 (LQSRPEPTAPPEESFRSGVETTTPPQKQEPIDKELYPLTSLRSLFGNDPSSQ)
chemical shift perturbation of 15N-p6 by ApiCCT3 [2]: concentration-dependent chemical shift perturbation in a subset of peaks
association with CCT3 [3]: associate directly with subunit CCT3 of TRiC
chemical shift perturbation of 15N-ApiCCT3 ([4]; 300 µM protein sample, 800 MHz, 0, 5, 10, 20-fold excess p6 (Fig. 2)): concentration-dependent shifts in a specific subset of peaks
number of ApiCCT3 peaks perturbed weakly ([4]; > 0.1 p.p.m.): 4 peaks
number of ApiCCT3 peaks strongly perturbed ([4]; > 0.2 p.p.m.): 5 peaks
chemical shift perturbation of 15N p6 by intact TRiC [5]: the same subset of p6 residues was affected upon addition of intact TRiC
binding to endogenous TRiC [6]: bound TRiC

B1: HIV protein p6 (natural protein)
chain: LQSRPEPTAPPEESFRSGVETTTPPQKQEPIDKELYPLTSLRSLFGNDPSSQ
Kd [7]: 250 to 500 nM

B2: tubulin: full length physiological substrate of TRiC (protein)
chain: MREIIHISTGQCGNQIGAAFWETICGEHGLDFNGTYHGHDDIQKERLNVYFNEASSGKWVPRSINVDLEPGTIDAVRNSAIGNLFRPDNYIFGQSSAGNVWAKGHYTEGAELVDSVMDVIRREAEGCDSLQGFQITHSLGGGTGSGMGTLLISKIREEFPDRMMATFSVLPSPKTSDTVVEPYNATLSVHQLVEHSDETFCIDNEALYDICQRTLKLNQPSYGDLNNLVSSVMSGVTTSLRYPGQLNSDLRKLAVNLVPFPRLHFFMVGYAPLTAIGSQSFRSLTVPELTQQMFDAKNMMAAADPRNGRYLTVAAFFRGKVSVKEVEDEMHKVQSKNSDYFVEWIPNNVQTAVCSVAPQGLDMAATFIANSTSIQELFKRVGDQFSAMFKRKAFLHWYTSEGMDELEFSEAESNMNDLVSEYQQYQEATVEDDEEVDENGDFGAPQNQDEPITENFE
crosslinks to TRiC subunits [1]: crosslinked to multiple TRiC subunits through specific regions in the polypeptide
location of heterotypic TRiC crosslinks [1]: localized to substrate determinants previously implicated in TRiC binding

B3: Y274A (protein)
chain: MMGHRPVLVLSQNTKRESGRKVQSGNINAAKTIADIIRTCLGPKSMMKMLLDPMGGIVMTNDGNAILREIQVQHPAAKSMIEISRTQDEEVGDGTTSVIILAGEMLSVAEHFLEQQMHPTVVISAYRKALDDMISTLKKISIPVDISDSDMMLNIINSSITTKAISRWSSLACNIALDAVKMVQFEENGRKEIDIKKYARVEKIPGGIIEDSCVLRGVMINKDVTHPRMRRYIKNPRIVLLDSSLEYKKGESQTDIEITREEDFTRILQMEEEAIQQLCEDIIQLKPDVVITEKGISDLAQHYLMRANITAIRRVRKTDNNRIARACGARIVSRPEELREDDVGTGAGLLEIKKIGDEYFTFITDCKDPKACTILLRGASKEILSEVERNLQDAMQVCRNVLLDPQLVPGGGASEMAVAHALTEKSKAMTGVEQWPYRAVAQALEVIPRTLIQNCGASTIRLLTSLRAKHTQENCETWGVNGETGTLVDMKELGIWEPLAVKLQTYKTAVETAVLLLRIDDIVSGHKKKGDDQSRQGGAPDAGQE
impact of Ala substitution in ApiCCT3 on p6 binding [8]: no impact on p6 binding
